Screens deposited in PubChem BioAssay by several laboratories.
Mdm2 MdmX PPI: human Mdm2/MdmX binding inhibition; O15151+Q00987; SaOS-2 split-luciferase Mdm2/MdmX complementation, luminescence; inhibition, % at 8 µM; 330,000 compounds, 3% hits; AID 485346;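 active = inhibition of at least 50% at 8 µM in the primary screen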
Target sequence (O15151 whole entry, looked up): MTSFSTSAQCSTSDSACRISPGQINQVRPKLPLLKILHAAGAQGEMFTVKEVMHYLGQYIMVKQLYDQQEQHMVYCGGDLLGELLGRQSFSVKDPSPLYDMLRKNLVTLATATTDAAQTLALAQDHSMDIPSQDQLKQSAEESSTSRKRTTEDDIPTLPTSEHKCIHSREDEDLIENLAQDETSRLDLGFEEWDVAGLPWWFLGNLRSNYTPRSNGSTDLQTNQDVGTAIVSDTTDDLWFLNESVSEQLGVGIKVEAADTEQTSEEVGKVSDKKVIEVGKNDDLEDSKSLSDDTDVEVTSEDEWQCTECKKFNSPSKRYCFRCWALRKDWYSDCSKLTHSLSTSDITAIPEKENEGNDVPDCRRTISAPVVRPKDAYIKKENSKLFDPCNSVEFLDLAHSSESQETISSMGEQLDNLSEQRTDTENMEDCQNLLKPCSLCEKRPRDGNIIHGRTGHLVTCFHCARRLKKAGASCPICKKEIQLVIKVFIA
Target sequence (Q00987 whole entry, looked up): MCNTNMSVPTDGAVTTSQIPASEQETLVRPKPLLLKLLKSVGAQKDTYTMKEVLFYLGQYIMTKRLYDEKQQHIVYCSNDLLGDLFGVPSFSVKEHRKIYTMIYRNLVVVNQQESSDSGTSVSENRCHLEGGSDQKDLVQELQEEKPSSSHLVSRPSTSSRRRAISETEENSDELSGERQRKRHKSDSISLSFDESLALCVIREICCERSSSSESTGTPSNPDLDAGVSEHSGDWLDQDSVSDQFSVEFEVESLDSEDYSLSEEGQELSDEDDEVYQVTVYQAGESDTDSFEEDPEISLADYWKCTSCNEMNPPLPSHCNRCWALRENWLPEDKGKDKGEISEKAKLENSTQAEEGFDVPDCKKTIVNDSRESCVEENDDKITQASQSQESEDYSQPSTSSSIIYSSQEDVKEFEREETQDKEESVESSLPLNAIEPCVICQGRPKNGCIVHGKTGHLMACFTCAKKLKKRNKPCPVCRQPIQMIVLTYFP
CSC inhib: cancer stem cell inhibition | cancer stem cell-like cells viability, luminescence | 300,000 compounds, 1.1% hits | inhibition, % at 7.5 µM; in the data active = inhibition above about 75%; inconclusive = no clear call, values can overlap the other calls; tested in HMLE shEcad cells
Calb FLC: C. albicans growth modulation with fluconazole; growth inhibition, % (concentration not given with the values); C. albicans CaCi-2 (fluconazole-resistant clinical isolate) + fluconazole, Alamar Blue growth, 48 h; AID 1979; 300,000 compounds, 0.57% hits;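 active = growth inhibition above about 58% in most replicates, limit read from the data, passing the limit was not always enough; inconclusive = exactly half the replicates above a set limit; inactive = most replicates below a set limit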;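 note: all wells also contain fluconazole at 8 µg/ml as a sub-toxic cotreatment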
T cruzi inh: T. cruzi replication inhibition | 300,000 compounds, 1.4% hits | inhibition, % (concentration not given with the values) | AID 1885 | T. cruzi beta-gal in NIH3T3, luminescence, 90 h;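 active = mean inhibition across valid replicates above about 55%, limit read from the data; inconclusive = mean below that limit but half or more replicates reach it; inactive = mean below it, under half of replicates reach it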;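 note: signal also drops with host cell toxicity which is not excluded here; higher percent means less beta-gal luminescence so fewer parasites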
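assay system = mouse NIH/3T3 fibroblasts infected with β-gal-expressing T. cruzi Tulahuen C4 | input = 5,000 NIH/3T3 host cells per well | buffer or medium = DMEM plus 2% FBS | timing = 3 h host attachment, then at least 90 h co-culture | measured by = GalScreen luminescence, 60 min | evaluation = luminescence reflecting intracellular parasite burden, expressed as percent inhibition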
NALP3 yeast inh: inhibitors of NALP3 inflammasome in yeast. Yeast reconstituted NLRP3/ASC/caspase-1, beta-gal luminescence, 24 h. inhibition, % at 10 µM. 330,000 compounds, 0.39% hits. AID 2825;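 active = inhibition of 50% or more; inactive = inhibition below 50%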
Beta cell apopt: beta cell apoptosis inhibition; INS-1E cytokine-induced death, ATP luminescence, 48 h; percent of positive-control rescue, neutral wells zero; protection from apoptosis, % (concentration not given with the values); 300,000 compounds, 0.8% hits;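 active = Every replicate reaches about 75%, or at least half do and their mean reaches it too, limit read from the data; inconclusive = At least half of replicates reach the limit but their mean does not; inactive = Under half of replicates reach the limit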;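 note: higher means more ATP so stronger rescue from cytokine killing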
Mdm2-MdmX conf: human Mdm2/MdmX binding inhibition, confirmed. shares compounds with Mdm2 MdmX PPI. luminescent assay. inhibition, % at 8 µM. 10,000 compounds, 55% hits. AID 489028; in the data active = inhibition above about 40%
FLuc counter: full-length luciferase inhibition in Mdm2/MdmX counter-screen. SaOS-2 full-length luciferase counterscreen, luminescence. shares compounds with Mdm2 MdmX PPI. AID 504607. 6,200 compounds, 77% hits. inhibition, % at 8 µM;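 active = mean inhibition at 8 µM reaching about 37%, which flags the compound as non-specific, limit read from the data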;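 note: p53-null SaOS-2 cells with luciferase driven by a doxycycline-inducible promoter; compound on cells about two nights before reading with doxycycline added after day one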
Large screens that a line does not name were inactive (follow-up assays come after a bar, where shown). Hits are enriched below; roughly 5.3% of the tested compounds scored in any of these assays.

COc1cccc(CNC(=O)c2ccc(N3CCOCC3)c([N+](=O)[O-])c2)c1	none
Cn1cc(CN2CCCC(C(=O)Nc3cccc(-c4cc5ccccc5[nH]4)c3)C2)cn1 (centres undefined)	Mdm2 MdmX PPI 60 (no result: Beta cell apopt) | Mdm2-MdmX conf inactive
COc1ccc(/C=N\NC(=O)c2cccc(F)c2)cc1COc1ccccc1	Mdm2 MdmX PPI 58 | Mdm2-MdmX conf 64 | FLuc counter 75
C[C@H](NC(=O)c1ccco1)C(=O)Nc1ccc(S(=O)(=O)N2CCCC2)cc1	none
COc1ccc(N(CC(=O)NC2CCCCC2)S(=O)(=O)c2cccs2)cc1	none (no result: Calb FLC, T cruzi inh)
CCn1cc(/C=C2\SC(=O)N(CC(=O)Nc3ccc4c(c3)OCO4)C2=O)c2ccccc21	Mdm2 MdmX PPI 68 (no result: Calb FLC, T cruzi inh) | Mdm2-MdmX conf 47 | FLuc counter 91
O=C(NC1CCCCC1)N1CCNCC1	none
Cn1nnnc1Sc1ncnc2scc(-c3cccc4c3sc3ccccc34)c12	Mdm2 MdmX PPI 100, CSC inhib 111 (no result: Calb FLC, T cruzi inh) | Mdm2-MdmX conf 67 | FLuc counter 48
O=C(NNc1cccc(Cl)n1)c1cccnc1Cl	none
COc1ccc(Cn2c(C)c(C)c(C#N)c2NC(=O)Nc2cccc(C)c2)cc1	Mdm2 MdmX PPI 54 | Mdm2-MdmX conf inactive
CCCNC(=O)C(Cc1ccc(OC)cc1)NC(=O)c1ccc(C#N)cc1 (centres undefined)	none (no result: Calb FLC, T cruzi inh)
CS(=O)(=O)c1ccc(C(=O)NC2CCCCC2)cc1	Mdm2 MdmX PPI 55 | Mdm2-MdmX conf inactive
CCOc1ccc(CCNC(=O)COC(=O)CCC(=O)c2cccs2)cc1OCC	none
CCC(C)c1ccc(NC(=S)NC2CCN(Cc3ccccc3)CC2)cc1 (centres undefined)	Mdm2 MdmX PPI 76, Beta cell apopt 111 | Mdm2-MdmX conf inactive
O=C(NCCc1ccccc1)C1CCC(CNc2nc(=S)[nH]c3ccccc23)CC1 (centres undefined)	Mdm2 MdmX PPI 96 | Mdm2-MdmX conf inactive
Cc1cccnc1NC(=O)CNC(=O)C12CC3CC(CC(Cl)(C3)C1)C2	none
N#C/C(=C\Nc1ccc2cn[nH]c2c1)c1nc(-c2ccc(Cl)cc2)cs1	Mdm2 MdmX PPI 50.4 | Mdm2-MdmX conf inactive
CC(=O)Nc1nnc(SCC(=O)Nc2ccc(N3CCOCC3)c(Cl)c2)s1	Mdm2 MdmX PPI 59 | Mdm2-MdmX conf inactive
CCc1ccc(N=C2N=C(N)c3ccccc32)cc1	Mdm2 MdmX PPI 55 | Mdm2-MdmX conf inactive
Cc1cccc(CCNC(=O)CCNC(=O)Cn2ccc3ccccc3c2=O)c1	none
CCCCNC(=O)c1ccc(Cn2c(=S)[nH]c3c([nH]c4ccc(OC)cc43)c2=O)cc1	Mdm2 MdmX PPI 89, CSC inhib 140, Beta cell apopt 101 | Mdm2-MdmX conf inactive
COc1ccc(CCn2c(=N)c(C(=O)NC3CCCCC3)cc3c(=O)n4ccccc4nc32)cc1	Mdm2 MdmX PPI 93.1 | Mdm2-MdmX conf inactive | FLuc counter 81.8
O=C(N/C(=C\c1cn(-c2ccccc2)nc1-c1ccc(Cl)cc1)C(=O)N1CCOCC1)c1ccccc1	none
COc1cccc(-n2c(SCC(=O)N3CCCCC3)nc3c([nH]c4ccccc43)c2=O)c1	Mdm2 MdmX PPI 78.6 (no result: Beta cell apopt) | Mdm2-MdmX conf inactive
Cn1nnnc1Sc1ccc([N+](=O)[O-])cc1Cl	none
Cc1cccc(NC(=O)c2cc(-c3cccnc3)nc3c(C)cccc23)n1	Mdm2 MdmX PPI 50.3 | Mdm2-MdmX conf inactive
CCOCCCNc1c2c(nc3cc(-c4ccc(F)cc4)nn13)CCC2	none
COc1ccc(/C=N/NC(=O)c2cccnc2)cc1COc1ccc(NC(C)=O)cc1	Mdm2 MdmX PPI 52 | Mdm2-MdmX conf inactive
CC1CCCC(NC(=O)CCC(=O)N2CCOc3ccccc32)C1C (centres undefined)	none
COC(=O)c1cc(NC2c3ccccc3C(=O)N2c2cccnc2)cc(C(=O)OC)c1 (centres undefined)	none
CCN(CC)c1ccc2c(O)cc(=O)oc2c1	none
CCC(C)NC(=O)C1CCN(CCCc2ccccc2)CC1 (centres undefined)	none
CCN(CC)c1ccc(-c2nn3c(-c4n[nH]c5c4CCC5)nnc3s2)cc1	Mdm2 MdmX PPI 50.8 | Mdm2-MdmX conf 59.0 | FLuc counter 102.1
COc1ccc(-c2nn(-c3ccccc3)cc2/C=N/N2C(=O)CSC2=S)cc1	Mdm2 MdmX PPI 97, CSC inhib 108, Beta cell apopt 106 | Mdm2-MdmX conf inactive
CSc1ccccc1OCc1cc(C(=O)N(C)CCn2nc(C)cc2C)no1	none (no result: Beta cell apopt)
Cc1ccc(C)c(S(=O)(=O)NCc2ccc(C(=O)NCc3ccco3)cc2)c1	none
O=C(CCl)N(c1ccccc1)c1c[nH]c2ccccc12	Mdm2 MdmX PPI 100 | Mdm2-MdmX conf 99 | FLuc counter 52
Cc1cc(/C=N/n2cnnc2)c(C)n1-c1ccc(OCc2ccc(F)cc2)cc1	Mdm2 MdmX PPI 65.1 (no result: CSC inhib, Beta cell apopt) | Mdm2-MdmX conf inactive | FLuc counter 78.1
COc1cc(C(=O)N2CCN(C(=O)C(Cc3cc(C)ccc3C)NC(C)=O)CC2)cc(OC)c1OC (centres undefined)	none
CCCc1oc(C(=O)O)cc1CN1CCOCC1	none
COc1cccc(CN(C)C(=O)C(CCSC)NS(=O)(=O)c2ccc3c(c2)OCCO3)c1OC (centres undefined)	Mdm2 MdmX PPI 67 (no result: Beta cell apopt) | Mdm2-MdmX conf 56 | FLuc counter 72
COc1ccc(/C=N/NC(=O)c2[nH]nc3c2CCc2ccccc2-3)cc1OC	Mdm2 MdmX PPI 56 | Mdm2-MdmX conf 68 | FLuc counter 74
C/C(=N\NC(=O)C1CCCN(S(=O)(=O)c2ccccc2)C1)c1ccccn1 (centres undefined)	Mdm2 MdmX PPI 70.2 | Mdm2-MdmX conf 58.9 | FLuc counter inactive
CNc1ccc(/C=C(\C#N)c2ccccn2)cc1[N+](=O)[O-]	none
O=[N+]([O-])c1ccc(N=Nc2ncc[nH]2)cc1	Mdm2 MdmX PPI 100.3, CSC inhib 80.8 | Mdm2-MdmX conf 59.2 | FLuc counter 53.5
COc1cc(C2Nc3cc(C)c(C)cc3NC3=C2C(=O)CC(C)(C)C3)ccc1OC(C)=O (centres undefined)	none
Cc1cc2c(C)nc(N/N=C/c3ccc(F)cc3)nc2o1	none
CCOC(=O)CN(C(=O)Cn1nnc(-c2ccc(OC)cc2)n1)C(C(=O)NC1CCCC1)c1ccc(F)cc1 (centres undefined)	none
COc1ccc(CNC(=O)CC2C[C@H](C(=O)N3CCOCC3)[C@@]3(CCC4CCCC4)c4[nH]c5ccccc5c4CCN3C2=O)cc1OC (some centres undefined)	none (no result: CSC inhib, Calb FLC, T cruzi inh)
Cc1cc(OCC(O)CN2CCOCC2)cc(C)c1Cl (centres undefined)	none
OCCCNc1c2ccccc2nc2ccccc12	Mdm2 MdmX PPI 79.1, T cruzi inh 69.7, Beta cell apopt 109.1 | Mdm2-MdmX conf 81.9 | FLuc counter 43.9
CCN(C(=O)c1ccc(Br)o1)C1CCS(=O)(=O)C1 (centres undefined)	none
